Source: PubChem BioAssay (Johns Hopkins Ion Channel Center)
Only some compounds are listed: those with a hit (about 3.7% of all), similar ones and a draw of the others.
KCNK9 block – KCNK9 potassium channel inhibitors, primary screen, HEK293 cells, thallium flux; Potassium channel subfamily K member 9 (Homo sapiens), Q9NPC2; FluxOR thallium flux fluorescence; stronger effect = lower value; B-score at 10 µM; 1.2% of 310,000 active; AID 488922, 2010;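 active = ratio B-score over 3 SD below the library mean, with starting fluorescence within 5 SD of its mean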;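 note: negative B-score means less thallium flux so channel inhibition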
hERG rescue – hERG rescue from dofetilide block, primary screen, cell-based, CHO-hERG, FluxOR thallium flux, dofetilide IC70. Voltage-gated inwardly rectifying potassium channel KCNH2 (Homo sapiens), Q12809. activation (rescue from dofetilide block), less the hit threshold, % at 10 µM. dofetilide IC70 present. AID 1511, 2009. 0.51% of 310,000 active;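 active = activation above the mean of controls blocked by dofetilide plus 5 SD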;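 note: thallium influx through hERG after potassium depolarization seen as dye fluorescence rise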
Kir21 block – inhibitors of mouse Kir2.1 inward-rectifier potassium channel. AID 1672, 2009. HEK293-Kir2.1, FluxOR thallium flux fluorescence; stronger effect = lower value. B-score at 10 µM. 0.85% of 310,000 active;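 active = fluorescence ratio B-score at or below minus 3 SD of library scores, with starting-brightness B-score within 2 SD, cut at about -4.2 in these data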;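 note: channel flux triggered by added potassium and thallium sulfate stimulus; B-score of peak minus minimum fluorescence over baseline after thallium stimulus; more negative B-score means stronger Kir2.1 block with less thallium influx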
KCNK3 block – human KCNK3 channel inhibitors, primary screen, CHO cells, FluxOR thallium flux, B-score; Potassium channel subfamily K member 3 (Homo sapiens), O14649; FluxOR fluorescence; stronger effect = lower value; B-score at 10 µM; 0.84% of 340,000 active; AID 602410, 2012;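 active = B-score under library mean minus 4 SD, starting fluorescence ratio at most library mean plus 5 SD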;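 note: more negative B-score means stronger inhibition of thallium flux through KCNK3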
KCNQ1 block – inhibitors of human KCNQ1 channel, primary screen, cell-based, thallium flux, high-throughput; Potassium voltage-gated channel subfamily KQT member 1 (Homo sapiens), P51787; CHO-K1 KCNQ1, FluxOR thallium flux fluorescence; stronger effect = higher value; B-score at 10 µM; 1.3% of 310,000 active; AID 2642, 2010;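 active = compounds whose thallium flux B-score, printed positive for inhibition, exceeds three library SD while starting fluorescence stays within three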;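 note: channel opened by potassium depolarization with thallium stimulus after 20 min compound exposure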
KCNQ1 pot – potentiators or activators of KCNQ1 channel, primary screen, cell-based, thallium flux, high-throughput. B-score at 10 µM. 0.35% of 310,000 active. Potassium voltage-gated channel subfamily KQT member 1 (Homo sapiens), P51787. AID 2648, 2010. CHO-K1 KCNQ1, thallium flux FluxOR fluorescence; stronger effect = higher value;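 active = fluorescence ratio B-score, a plate-corrected score, at least three library SD, with initial intensity B-score within 5 SD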
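assay system = KCNQ1-transfected CHO-K1 cells | medium = assay buffer with matched DMSO | probe or stimulus = depolarizing K+/Tl+ stimulus, K2SO4 and Tl2SO4 each 12.5 mM in 5x stock | dosing = single dose | incubation = dye 90 min, compound 20 min, room temperature | detection = kinetic FluxOR fluorescence, 10 s baseline plus 110 s post-stimulus | evaluation = ratio B score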
Numbers without * were called inactive; i = inactive; nt = not tested or not shown; ! = a repeat was not active.

SMILES	KCNK9 block	hERG rescue	Kir21 block	KCNK3 block	KCNQ1 block	KCNQ1 pot
Cc1cnc(C(=O)OCC(=O)c2ccc(Br)s2)cn1	i	-16	0.59	i	i	i
Oc1cccc(NC(=S)Nc2cccnc2)c1	i	-4	-0.04	i	i	i
Cc1cccc(-n2c(C)cc(C=C3C(=O)c4ccccc4C3=O)c2C)c1	i	-4	1.1	i	6*	i
COc1ccc(C(C(=O)NC(C)(C)C)N(C(=O)CCC(=O)Nc2cc(C)on2)c2cccc(F)c2)cc1 (stereo unspecified)	i	7.1*	0.08	i	i	24*
O=C(Nc1nc2c(s1)CCCC2)c1cccnc1	i	-12	-0.68	i	i	i
CCC(c1nnnn1C(C)(C)C)N(Cc1cccs1)Cc1cc2cc(C)c(C)cc2n2nnnc12 (stereo unspecified)	-14*	-2	-0.61	nt	i	i
CCCCCC/C=N/Nc1nnc(Cc2ccccc2)c(=O)[nH]1	i	-4	0.54	i	i	i
O=C(C1CCCN(c2ncnc3c2nc2n3CCCCC2)C1)N1CCN(c2ccccc2F)CC1 (stereo unspecified)	i	-22	0.24	i	i	i
COc1ccc(CNC2c3ccccc3-c3ccccc32)cc1OC	i	-6	-4.4*	i	i	i
Cc1cc(=O)n2c3c(c4c(cc13)c(CN(C)C)cc(=O)n4C)OC2	nt	nt	nt	i	nt	nt
CC1CCN(C(=S)NC(=O)c2cccc([N+](=O)[O-])c2)CC1	i	13*	2	i	i	9*
O=C(NC1CCCCC1)C1CC(=O)N(c2ccccc2)C1 (stereo unspecified)	i	-5	0.16	i	i	i
CC1CCCCN1c1nc(-c2ccncc2)nc2ccccc12 (stereo unspecified)	i	-11	-1.4	i	i	i
CCOC(=O)c1sc(NC(=O)Nc2ccccc2)cc1C	i	-18	0.24	i	6*	i
CCN(CCCNC(=O)COc1cc(=O)n(C)c2ccccc12)c1cccc(C)c1	i	-18	-6.8*	i	i	i
CC(C)(C)Cc1nnc(NC(=O)c2ccco2)s1	i	18*	-1.3	i	i	i
CCCc1cnc(NCCNCC(O)COc2ccc(Cl)c(Cl)c2)nc1 (stereo unspecified)	i	-33	-6.5*	i	i	i
CCOC(=O)C1(CCOc2ccccc2)CCN(Cc2ccc(OCC)c(CO)c2)CC1	i	-13	-1.6	i	i	i
Cc1ccc(Sc2ncccc2COC(=O)Nc2c(C)cccc2C)cc1	i	-6	-4.6*	i	i	i
CCCCn1c(SCC(N)=O)nc2c(sc3ccccc32)c1=O	i	-6	2.1	i	i	i
OCC1(CCc2ccccc2)CCN(Cc2cc(Cl)ccc2O)CC1	i	-14	-4.8*	i	i	i
CCCCCN(C(=O)CCC(=O)OCc1ccc(C(C)C)cc1)c1c(N)n(CCCC)c(=O)[nH]c1=O	i	-1	-0.83	i	i	i
Cc1cc(O)cc2c1C1CCC3(C)C(=O)CCC3C1C=C2 (stereo unspecified)	nt	nt	nt	i	nt	nt
CCCn1nc(C(=O)N2CCN(S(=O)(=O)c3ccc(C)c(C)c3)CC2)c2ccccc2c1=O	nt	nt	nt	-9.5*	nt	nt
CC(C)(CO)CN1CCC(n2nccc2NC(=O)C2CCCC2)CC1	i	-11	-0.82	i	i	i
SMILES	KCNK9 block	hERG rescue	Kir21 block	KCNK3 block	KCNQ1 block	KCNQ1 pot
O=C(CN1CCCCC1)Nc1ccccc1	i	-10	0.03	i	i	i
Cc1ccc(S(C)(=O)=O)cc1C(=O)NC(C)C1CC2CCC1C2 (stereo unspecified)	i	-5	1.3	i	i	i
CCCCCCCNC(=O)C1(CC2CC(c3cccc(Br)c3)=NO2)CCNCC1 (stereo unspecified)	i	-20	-11*	i	i	i
CC(C)Sc1cc(Cl)nc(NC(=O)Nc2ccccc2)n1	i	-4	0.09	i	i	i
COc1cccc(/C=C(/C(=O)OCC(=O)NCC2CCCO2)c2ccccc2)c1 (stereo unspecified)	i	-13	-0.72	i	i	i
O=[N+]([O-])c1ccccc1Sc1nccn1Cc1ccccc1	i	-10	-4.9*	i	i	i
CC1CCN(CCCNC(=O)c2ccc(Cn3c(=S)[nH]c4ccc(Br)cc4c3=O)cc2)CC1	i	-15	-1.6	nt	8*	i
CCN(CC)c1cccc(OC(=O)c2cccnc2Cl)c1	i	-3	0.17	i	i	i
Cc1ccc(Cl)cc1NC(=S)NCCCSC1CCCCC1	i	-14	-0.82	i	8*	i
CC(=O)Nc1ccc(S(=O)(=O)N(C)CC(=O)OCC(=O)c2ccc3c(c2)NC(=O)CO3)cc1	nt	nt	nt	i	nt	nt
COc1ccccc1CCNC(=O)Nc1cccc([N+](=O)[O-])c1	i	-4	-0.38	i	6*	i
COc1ccc(N(Cc2cc3cccc(C)c3[nH]c2=O)S(=O)(=O)c2ccc(Cl)cc2)cc1	-7.5*	-9	0.52	i	i	i
CCOC(=O)C1=C(CC)OC(N)=C(C#N)C1c1cccs1 (stereo unspecified)	i	-2	-1.7	i	i	i
CCC1=C(OC(=O)N(CC)CC)N2C(=O)OC(=NCC3CC3)[C@]2(Cc2ccccc2)[C@H]2C1=CC[C@H]1C(=O)N(CC(=O)OC)C(=O)[C@H]12	-6.8*	-8	-0.01	nt	i	i
CCn1cc(CCC(=O)NCc2ccccc2OC)c2ccccc21	i	-5	-6.7*	i	i	i
COc1cc2c(cc1NC(=O)CSc1nnc(COc3ccc(Cl)cc3)n1C)oc1ccccc12	i	-6	0.63	i	i	11*
CCCSc1nc(C)cc(C)c1S(=O)(=O)c1ccccc1C	-7.5*	-2	-1.4	i	i	i
Cn1c(=O)c2c(ncn2CC(=O)N/N=C/C(Cl)=C/c2ccccc2)n(C)c1=O	i	-8	0.07	i	i	11*
